proCasp3 act = activators of human procaspase-3 D3A mutant, primary screen, biochemical, absorbance, PC-3 D3A mutant, single concentration; Caspase-3 (Homo sapiens), P42574; recombinant procaspase-3 D3A, Ac-DEVD-pNA absorbance 405 nm; activation, % at 8.5 µM; 0.11% of 330,000 active; AID 463141, 2010;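 active means activation above the mean of all tested compounds plus 3 SD, cut at about 21% in these data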;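 further: 0% = DMSO alone and 100% = DMSO wells spiked with extra 5 µM PC-3 D3A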
Target sequence (P42574 whole entry D9A/D28A/D175A): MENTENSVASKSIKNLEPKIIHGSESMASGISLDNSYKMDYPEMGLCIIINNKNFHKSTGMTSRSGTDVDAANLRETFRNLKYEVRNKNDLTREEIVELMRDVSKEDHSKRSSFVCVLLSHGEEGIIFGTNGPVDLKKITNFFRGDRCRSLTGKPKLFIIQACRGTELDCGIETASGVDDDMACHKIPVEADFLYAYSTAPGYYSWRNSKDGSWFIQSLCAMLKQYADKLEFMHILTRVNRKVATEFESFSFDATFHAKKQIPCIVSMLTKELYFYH
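Assay system – Procaspase-3 D3A mutant, all three cleavage aspartates alanine · Controls – DMSO-only low control, 5 µM PC-3 D3A high control · Schedule – 1 h compound preincubation, 2 h substrate hydrolysis at 25 °C · Signal – 405 nm absorbance of p-nitroaniline, reads at 0 and 120 min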
PHOSPHO1 block = PubChem AID 1565 | Phosphoethanolamine/phosphocholine phosphatase (Homo sapiens), Q8TCT1 | recombinant PHOSPHO1, absorbance phosphatase assay | inhibition, % at 13.3 µM | 1.1% of 290,000 active; in the data active means inhibition above about 60%
Target sequence (Q8TCT1 whole entry, looked up): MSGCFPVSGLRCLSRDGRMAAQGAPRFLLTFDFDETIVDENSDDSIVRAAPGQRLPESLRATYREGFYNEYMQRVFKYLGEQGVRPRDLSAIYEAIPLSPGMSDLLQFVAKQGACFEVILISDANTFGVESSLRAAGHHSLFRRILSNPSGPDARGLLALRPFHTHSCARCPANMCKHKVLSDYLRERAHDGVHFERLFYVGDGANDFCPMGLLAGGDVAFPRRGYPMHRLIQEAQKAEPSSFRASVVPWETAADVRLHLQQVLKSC
proCasp7 act = procaspase-7 activators, primary screen, counter-screen for procaspase-3 activator project, biochemical, absorbance, HTS, human. AID 463210, 2010. 0.093% of 330,000 active. activation, % at 8.5 µM. recombinant procaspase-7, Ac-DEVD-pNA absorbance 405 nm; D23A/D198A/D206A triple mutant, cannot self-cleave; scale: DMSO 0, 5 µM enzyme 100. Caspase-7 (Homo sapiens), P55210;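 active means percent activation above the screen-wide mean plus 3 SD, cut at about 25% in these data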
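Assay system – Uncleavable procaspase-7 mutant enzyme · Quantity – 2 µM procaspase-7 mutant as dispensed · Times – 1 h preincubation, 2 h reaction · Dosing – single nominal 8.5 µM compound dose, 0.8% DMSO final · Buffer or medium – Zinc-free 50 mM HEPES buffer, pH 7.4, with NaCl and Triton X-100 · Detection – Epi-absorbance of released pNA at 405 nm, two timepoints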
IDE inh = human IDE inhibitors in live cells, primary screen, fluorescence polarization, HEK cells, FAbetaB substrate; FAbetaB cleavage; inhibition, % at 5.59 µM; 0.41% of 320,000 active; AID 434962, 2010;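 active means percent inhibition above the average of all tested compounds plus 3 SD, set per screening campaign, cut at about 16% in these data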;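 further: IDE supplied by intact live HEK cells; FP after avidin binding of uncleaved biotin substrate so inhibition keeps polarization high; 0% = DMSO wells and 100% = 60 µM reference IDE inhibitor Ii1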
IDE act = human IDE activators in live cells, primary screen, fluorescence polarization, HEK cells, FAbeta-B substrate; activation, % at 5.96 µM; Insulin-degrading enzyme (Homo sapiens), P14735; 0.073% of 340,000 active; FAbeta-B cleavage; 0% vehicle, 100% cell-free pure enzyme wells;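 active means activation above the mean of all tested compounds plus 3 SD, set per screening campaign, cut at about 17% in these data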
UBC13 inh = UBC13 polyubiquitin chain formation inhibitors, primary screen, biochemical, TR-FRET, uHTS. 0.47% of 330,000 active. inhibition, % at 20 µM. Ubiquitin-conjugating enzyme E2 N (Homo sapiens), P61088. AID 485273, 2010; in the data active means inhibition above about 45%, passing the limit was not always enough
* = called active by the depositor; . = no result given. Rows were chosen to be rich in hits. Some 1.9% of all compounds tested hit in one or more screens of this group.

SMILES	proCasp3 act	PHOSPHO1 block	proCasp7 act	IDE inh	IDE act	UBC13 inh
O=S(=O)(Cc1nnnn1-c1ccccc1)c1ccc(Cl)cc1	11	38	-2	1	0	5
CC(=O)n1cc([C@H]2C=C(C(=O)NCc3ccccc3)O[C@@H](OCCCCO)C2)c2ccccc21	-1	-8	7	-1	3	31
Cc1nc(NC(=O)CCN2C(=O)C3CC=CCC3C2=O)sc1C (stereo unspecified)	1	61*	-4	4	6	8
CC1C/C(=C/c2ccncc2)C(=O)/C(=C/c2ccncc2)C1 (stereo unspecified)	8	-8	-5	3	-1	-10
CSCC[C@H](NC(=O)c1ccc(Cl)c(S(=O)(=O)N2CCCC2)c1)c1nc2ccccc2[nH]1	3	98*	-3	1	2	4
Cc1ccc(C(=O)CSc2nc3cc(S(=O)(=O)N4CCOCC4)ccc3o2)cc1	-11	68*	0	-5	0	-5
Cc1cc(C)n2c(=S)[nH]nc2n1	-16	96*	-33	2	-26	32
Cc1ccc(C2CC(c3ccccc3)=NN2C(=S)Nc2ccccc2)o1 (stereo unspecified)	-27	88*	-37	6	-9	2
Cc1cccc(C)c1NC(=O)COC(=O)c1cc[n+]([O-])cc1	5	.	1	-5	4	-6
Nn1c(SCC(=O)Nc2ccccc2F)nnc1-c1cccnc1	1	69*	4	3	7	-7
CCn1c(SCc2nc3ccccc3c(=O)[nH]2)nnc1C(C)NC(=O)c1ccccc1 (stereo unspecified)	10	-1	5	1	6	1
CCOc1cc(C(=S)N2CCCC2)ccc1OC	4	18	-11	2	3	-1
Cc1ccc(N(C(=O)C(F)(F)F)C(C(=O)NC2CCCCC2)c2cccs2)cc1C (stereo unspecified)	0	60*	-6	-1	3	-12
COc1ccc(CN2C(=O)c3cccnc3C2=O)cc1S(=O)(=O)NC(C)C	11	26	13	0	7	6
O=C(NCc1ccccc1CN1CCCC1)c1cc2cc(Cl)ccc2o1	10	.	-8	-4	2	20
Cc1onc(-c2ccccc2Cl)c1C(=O)Nc1ccc(Br)cc1	7	28	11	-1	1	3
Cn1c(NN)nc2c1c(=O)n(Cc1ccccc1)c(=O)n2C	.	33	.	.	4	8
COc1ccc(NC(=O)CN2C(=O)COc3ccc(S(=O)(=O)N4CCCCCC4)cc32)cc1	3	64*	-8	8	1	-7
CCOc1ccccc1NC(=O)NCc1ccccn1	3	41	0	-1	9	5
Cc1cccc([C@@H]2[C@@H]3C(=O)N(Cc4ccccc4)C(=O)[C@@H]3[C@]3(Cc4ccc(Cl)cc4)C(=O)N(c4ccc(Br)cc4)C(=O)N23)c1	7	-30	12	-2	3	-25
Cc1cc(Br)ccc1NC(=O)CNC(=O)CN(C)C1CCS(=O)(=O)C1 (stereo unspecified)	.	.	.	.	-2	-4
CC(OC(=O)c1cccc(S(=O)(=O)N2CCCCC2)c1)C(=O)NC1CCCCC1C (stereo unspecified)	0	41	4	0	4	11
CN1CCN(S(=O)(=O)c2cccc(C(=O)Nc3sc4c(c3C(N)=O)CCCC4)c2)CC1	-16	70*	-16	2	1	5
O=C(O)c1ccc(S(=O)(=O)NCC2CCCO2)cc1 (stereo unspecified)	5	24	-1	0	7	-2
O=c1c2cc(NC(=S)NCCN3CCCCCC3)ccc2nc2n1CCCCC2	-3	28	-5	2	1	-4
SMILES	proCasp3 act	PHOSPHO1 block	proCasp7 act	IDE inh	IDE act	UBC13 inh
C#CCOCCOCCOCCNc1nc(N2CCN(C(=O)[C@H](CC(N)=O)n3cc(C(N)[C@@H](C)CC)nn3)CC2)nc(N2CCN(C(=O)[C@H](CCCCN)n3cc([C@@H](N)CC(N)=O)nn3)CC2)n1 (stereo partly specified)	-2	.	11	-2	0	15
C=CCn1c(NC(=O)c2ccc(C)cc2)c(C#N)sc1=N	-10	96*	-4	6	0	7
COc1ccc(OC)c(C(=O)COC(=O)CN2C(=O)NC3(CCCCC3C)C2=O)c1 (stereo unspecified)	-7	.	-2	-2	22*	2
Cc1ccc(C(=O)Cn2c(-c3ccccc3)noc2=O)cc1	-1	62*	3	-1	3	2
COc1ccccc1/C=N/NC(=O)c1ccc(NC(=O)c2cccc([N+](=O)[O-])c2)cc1	10	16	1	2	.	-3
CCN(CC(=O)Nc1c(F)cccc1F)C(=O)c1cc2ccccc2oc1=O	3	.	7	5	0	-6
S=c1[nH]nc(Nc2ccc(Cl)cc2)s1	-25	86*	-17	10	-11	-10
c1ccc2c(c1)[nH]c1c(N3CCC4(CC3)OCCO4)ncnc12	6	4	-6	-1	-4	-9
CC(C)(CC(=O)O)CC(=O)N1CCCN(c2nc3ccc(Cl)cc3s2)CC1	4	-16	11	7	-22	4
O=C(OCc1cc(=O)n2ccsc2n1)c1ccccc1NCCO	1	.	12	0	-3	-3
O=C(CSc1ccc(S(=O)(=O)N2CCOCC2)cn1)Nc1ccc(F)c(F)c1	-8	.	-1	-3	3	-2
O=C1C=C(c2ccc(CO)cc2)C[C@@H](c2ccc3c(c2)OCO3)C1	-3	.	1	4	0	2
CCOc1ccc(N2C(=O)c3ccc(C(=O)OCC(=O)N(CC)C4CCS(=O)(=O)C4)cc3C2=O)cc1 (stereo unspecified)	2	12	9	0	0	-10
COc1ccc(CNC(=O)CCN2C(=O)[C@@H]3Cc4ccccc4CN3C2=O)cc1	2	37	-1	-5	4	-2
CC(=O)/C(N=Nc1nc2c([nH]1)c(=O)n(C)c(=O)n2C)=C(\C)O	7	33	1	5	6	-10
CCOc1ccc(-c2nc(=S)[nH][nH]2)cc1	4	100*	0	4	-14	1
O=C1c2ccccc2C(Nc2ccc3nc(-c4cccnc4)[nH]c3c2)N1Cc1ccco1 (stereo unspecified)	-9	-9	6	-9	18*	10
CCN1CCN(c2nc(C)nc3c2sc(=S)n3C)CC1	.	60*	.	.	-3	-10
CCn1c(CC(=O)Nc2ccc(C)cc2)nnc1SCC(=O)N1CCOCC1	11	63*	10	1	1	-3

High-throughput results deposited in PubChem BioAssay by several laboratories.
